Columns and labels:
[1] = system: human constitutive 20S proteasome; test: Small peptide; format: biochemical; conditions: for max fold increase, chymotrypsin-like site: Suc-LLVY-AMC; for max fold increase, caspase-like site: Z-LLE-AMC
Procedure, shortened: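 Human constitutive 20S proteasome (1 nM) in 38 mM Tris-HCl, 100 mM NaCl, pH 7.8 was preincubated with compound (8-point, 1.25–80 μM) at 37 °C. AMC substrates were added alone (final Suc-LLVY-AMC 20 µM, Z-LLE-AMC 20 µM, Boc-LRR-AMC 40 μM) or combined (6.67 μM each final). Fluorescence (380/460 nm) was read over 1 h at 37 °C. Hydrolysis rate was expressed as fold change versus vehicle.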

26S proteasome = test: Small peptide; format: biochemical; conditions: only at the highest concentration
GFP-ODC [2] = test: Cellular degradation of GFP-ODC; format: cell-based, human; conditions: 16 h, HEK-293T stably expressing GFP-ODC
Procedure, shortened: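 HEK-293T stably expressing GFP-ODC were grown to 80% confluency in 60 mm plates and treated 16 h with compound or DMSO. Controls: 5 μM bortezomib, 20 μM chlorpromazine. Cells were pelleted, PBS-washed and lysed in RIPA with protease inhibitors (20 min on ice). Western blot followed; only the full-length 75 kDa GFP-ODC band was quantified, in triplicate.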

GFP-ODC [3] = test: Cell-based GFP-ODC AlphaLISA; set-up: species or system human; conditions: for IC50: Homo sapiens, HEK-293T, read-out: IC50 of the AlphaLISA signal; for reduction of the GFP-ODC AlphaLISA signal: 8-point titration, fresh powder stocks
Procedure, shortened: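 HEK-293T cells stably expressing GFP-ODC, from a flow-sorted medium-GFP expressor pool, were plated at 10,000 cells/well in phenol red-free DMEM and dosed with compound or DMSO at plating. Cells were lysed in Surefire lysis buffer with shaking for 30 min at RT. Biotinylated anti-ODC plus anti-GFP acceptor bead (10× mix) went on for 1 h in the dark, then streptavidin donor bead for 30 min. Alpha signal read. Wells without anti-ODC served as negative control.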

[4] = Cell viability, parallel CellTiter-Glo assay; format: cell-based, human; conditions: human, HEK-293T cells stably expressing GFP-ODC
HEK-293T cells = test: Cell viability, parallel CellTiter-Glo assay; format: cell-based, human; conditions: HEK-293T cells stably expressing GFP-ODC, 8-point titration
[5] = system: purified human 20S proteasome; test: In vitro degradation of α-synuclein by purified 20S proteasome; format: biochemical; conditions: 3 h, compared to untreated proteasome
Procedure, shortened: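 Purified human 20S proteasome in 50 mM HEPES, 5 mM DTT, pH 7.2 was preincubated with compound or DMSO for 45 min at 37 °C. Purified α-synuclein was then added and incubated 3 h at 37 °C; final reaction was 0.3 μM α-synuclein and 10 nM proteasome. GAPDH (0.5 μM) was added as loading control. α-Synuclein remaining was quantified by western blot versus DMSO.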

K48 ubiquitin = test: Cellular K48 ubiquitin levels; format: cell-based, human; conditions: same cell lysates as the GFP-ODC western blot
[6] = Solubility observed in the AlphaLISA dose response; format: physicochemical; conditions: at higher concentrations of the dose response
EGFR = conditions: read-out: IC50 for EGFR tyrosine kinase inhibition; reported value; cited from earlier work
[7] = combination of the three fluorogenic peptide probes

CN(C)CCCN1c2ccccc2Sc2ccc(Cl)cc21 [CPZ, chlorpromazine]
overall max fold increase of 20S proteasome activity [1, 7]: 6.3 fold
catalytic sites of the 20S proteasome activated ([1]; individual fluorogenic peptide substrates): only activated the chymotrypsin-like site
activation of the 26S proteasome (26S proteasome): 2 fold
full-length GFP-ODC remaining (GFP-ODC [2]; 20 μM compound): 97%

CCN(CC)CCNc1ccc(CO)c2sc3ccccc3c(=O)c12 [Hycanthone]
IC50 (GFP-ODC [3]): 15.1 µM
CC50 [4]: 69.7 µM

CCN(CC)CCCC(C)Nc1c2ccc(Cl)cc2nc2ccc(OC)cc12 (centres unmarked) [Quinacrine]
IC50 (GFP-ODC [3]): 4.8 µM

CC(C)C[C@H]1C(=O)N2CCC[C@H]2[C@]2(O)O[C@](NC(=O)[C@@H]3C=C4c5cccc6[nH]c(Br)c(c56)C[C@H]4N(C)C3)(C(C)C)C(=O)N12 [bromocriptine]
reduction of the GFP-ODC AlphaLISA signal (GFP-ODC [3]): did not reduce the AlphaLISA signal below 50% (Figure S2) or did not reduce the AlphaLISA signal without significant cell death

C#Cc1cccc(Nc2ncnc3cc(OCCOC)c(OCCOC)cc23)c1 [erlotinib]
IC50 (GFP-ODC [3]): 5.4 µM
cell cytotoxicity (HEK-293T cells): no significant cell cytotoxicity
max fold increase, trypsin-like site ([1]; Boc-LRR-AMC): 5.9 fold
max fold increase, chymotrypsin-like site [1]: 5.1 fold
max fold increase, caspase-like site [1]: 3.1 fold
overall max fold increase of 20S proteasome activity [1, 7]: 5.7 fold
EC200, concentration at which the rate of proteolysis was doubled compared to the vehicle control ([1]; combination of the three fluorogenic peptide probes, 1 nM 20S): 12 µM
activation of the 26S proteasome (26S proteasome): 2.5- to 3 fold
α-synuclein remaining ([5]; 10 μM compound): 68%
α-synuclein remaining ([5]; 20 μM compound): 48%
full-length GFP-ODC remaining (GFP-ODC [2]; 10 μM compound): 34%
full-length GFP-ODC remaining (GFP-ODC [2]; 20 μM compound): 16%
effect on K48 ubiquitin / levels of ubiquitinylated proteins (K48 ubiquitin): no impact on the levels of ubiquitinylated proteins
solubility [6]: poor solubility at higher concentrations
IC50 (EGFR): 0.002 µM

CNCCC(Oc1ccc(C(F)(F)F)cc1)c1ccccc1 (centres unmarked) [fluoxetine]
reduction of the GFP-ODC AlphaLISA signal (GFP-ODC [3]): did not reduce the AlphaLISA signal below 50% (Figure S2) or did not reduce the AlphaLISA signal without significant cell death

COC(=O)C[C@](O)(CCCC(C)(C)O)C(=O)O[C@@H]1C(OC)=C[C@]23CCCN2CCc2cc4c(cc2[C@H]13)OCO4 [homoharringtonine]
reduction of the GFP-ODC AlphaLISA signal (GFP-ODC [3]): significantly decreased the AlphaLISA signal but not in a dose-dependent manner

O=C(N/N=C/c1ccc([N+](=O)[O-])o1)c1ccc(O)cc1 [nifuroxazide]
cell cytotoxicity (HEK-293T cells): low cytotoxicity

COc1cc2nc(N3CCN(C(=O)c4ccco4)CC3)nc(N)c2cc1OC [prazosin]
reduction of the GFP-ODC AlphaLISA signal (GFP-ODC [3]): did not reduce the AlphaLISA signal below 50% (Figure S2) or did not reduce the AlphaLISA signal without significant cell death
max fold increase, chymotrypsin-like site [1]: 3.5 fold
max fold increase, caspase-like site [1]: 5.8 fold
overall max fold increase of 20S proteasome activity [1, 7]: 4.5 fold
activation of the 26S proteasome (26S proteasome): 2.5- to 3 fold
full-length GFP-ODC remaining (GFP-ODC [2]; 20 μM compound): 84%

CC(=O)S[C@@H]1CC2=CC(=O)CC[C@]2(C)[C@H]2CC[C@@]3(C)[C@@H](CC[C@@]34CCC(=O)O4)[C@H]12 [spironolactone]
cell cytotoxicity (HEK-293T cells): low cytotoxicity

CN1CCN(CC/C=C2/c3ccccc3Sc3ccc(S(=O)(=O)N(C)C)cc32)CC1 [thiothixene]
reduction of the GFP-ODC AlphaLISA signal (GFP-ODC [3]): did not reduce the AlphaLISA signal below 50% (Figure S2) or did not reduce the AlphaLISA signal without significant cell death

CC(C)[C@]12O[C@H]1[C@@H]1O[C@]13[C@]1(O[C@H]1C[C@H]1C4=C(CC[C@@]13C)C(=O)OC4)[C@@H]2O [triptolide]
reduction of the GFP-ODC AlphaLISA signal (GFP-ODC [3]): significantly decreased the AlphaLISA signal but not in a dose-dependent manner

— article PMC10157846 (ACS Omega, 2023)
